Laboratory results reported in ChEMBL document CHEMBL4020707, “Exploring the influence of indololactone structure on selectivity for binding to the C1 domains of PKCα, PKCε, and RasGRP” (Bioorg Med Chem, 2017).

Experiments:
[1] = biological target: Protein kinase C alpha type (Homo sapiens, UniProt P17252); assay: Displacement of [20-3H]phorbol 12,13-dibutyrate from PKCalpha (unknown origin) in the presence of porcine brain phosphatidylserine by scintillation counting
In short: (§1)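 Competitive binding against bound [20-3H]PDBu with 100 μg/ml phosphatidylserine present. Each curve used six ligand concentrations, each measured in triplicate. IC50 was obtained by least-squares fit of a theoretical sigmoidal competition curve. Ki was calculated from IC50 after correcting for competition by [3H]PDBu. Values are mean ± SE of at least three independent experiments.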

[2] = biological target: T1, Protein kinase C epsilon type (Homo sapiens, UniProt Q02156); assay: Displacement of [20-3H]phorbol 12,13-dibutyrate from PKCepsilon (unknown origin) in the presence of porcine brain phosphatidylserine by scintillation counting; in short: as §1
T1 sequence (Q02156 whole entry): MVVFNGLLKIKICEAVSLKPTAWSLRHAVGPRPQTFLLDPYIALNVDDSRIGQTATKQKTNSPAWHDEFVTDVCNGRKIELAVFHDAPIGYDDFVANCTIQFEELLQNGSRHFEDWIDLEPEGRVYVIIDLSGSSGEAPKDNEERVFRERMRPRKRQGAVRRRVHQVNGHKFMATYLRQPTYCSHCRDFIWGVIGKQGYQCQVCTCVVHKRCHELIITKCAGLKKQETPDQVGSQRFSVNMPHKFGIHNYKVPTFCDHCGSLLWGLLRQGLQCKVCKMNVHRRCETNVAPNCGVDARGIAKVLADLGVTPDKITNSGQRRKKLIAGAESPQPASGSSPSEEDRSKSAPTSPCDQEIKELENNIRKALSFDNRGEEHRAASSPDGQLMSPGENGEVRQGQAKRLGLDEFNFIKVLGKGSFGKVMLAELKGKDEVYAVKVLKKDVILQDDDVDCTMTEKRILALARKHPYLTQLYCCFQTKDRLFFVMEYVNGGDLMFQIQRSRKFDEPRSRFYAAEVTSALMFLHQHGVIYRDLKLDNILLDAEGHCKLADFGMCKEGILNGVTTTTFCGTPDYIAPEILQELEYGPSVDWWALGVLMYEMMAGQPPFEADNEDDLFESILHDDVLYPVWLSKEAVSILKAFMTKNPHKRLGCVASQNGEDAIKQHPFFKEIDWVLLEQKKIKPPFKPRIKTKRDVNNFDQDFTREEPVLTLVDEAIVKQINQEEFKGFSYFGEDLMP

[3] = biological target: T2, RAS guanyl-releasing protein 1 (Homo sapiens, UniProt O95267); assay: Displacement of [20-3H]phorbol 12,13-dibutyrate from RasGRP1 (unknown origin) in the presence of porcine brain phosphatidylserine by scintillation counting; in short: as §1
T2 sequence (O95267 whole entry): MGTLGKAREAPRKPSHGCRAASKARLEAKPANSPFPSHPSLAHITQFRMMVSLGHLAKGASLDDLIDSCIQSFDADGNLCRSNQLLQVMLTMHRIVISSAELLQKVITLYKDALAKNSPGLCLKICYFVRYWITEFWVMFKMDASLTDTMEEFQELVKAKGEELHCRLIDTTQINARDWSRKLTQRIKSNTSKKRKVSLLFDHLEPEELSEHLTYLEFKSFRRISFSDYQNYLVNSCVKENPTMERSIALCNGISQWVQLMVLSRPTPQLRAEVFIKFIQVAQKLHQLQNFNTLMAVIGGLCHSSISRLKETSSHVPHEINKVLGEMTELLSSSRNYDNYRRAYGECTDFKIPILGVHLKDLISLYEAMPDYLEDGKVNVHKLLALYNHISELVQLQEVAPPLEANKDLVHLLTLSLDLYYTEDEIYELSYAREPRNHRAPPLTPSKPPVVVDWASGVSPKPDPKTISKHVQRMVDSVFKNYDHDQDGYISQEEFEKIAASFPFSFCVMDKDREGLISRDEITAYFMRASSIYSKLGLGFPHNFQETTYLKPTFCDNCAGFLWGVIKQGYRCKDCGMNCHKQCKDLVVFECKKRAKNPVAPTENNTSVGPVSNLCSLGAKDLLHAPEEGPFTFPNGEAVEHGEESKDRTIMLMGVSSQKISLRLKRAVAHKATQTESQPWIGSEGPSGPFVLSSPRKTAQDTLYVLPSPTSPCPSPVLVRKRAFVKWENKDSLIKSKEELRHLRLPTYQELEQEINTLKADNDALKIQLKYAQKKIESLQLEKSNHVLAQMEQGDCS

Homo sapiens [4] = species on record: Homo sapiens; assay: Selectivity index, ratio of Ki for PKCalpha (unknown origin) to Ki for RasGRP1 (unknown origin)
Homo sapiens [5] = species on record: Homo sapiens; assay: Selectivity index, ratio of Ki for PKCepsilon (unknown origin) to Ki for RasGRP1 (unknown origin)
Homo sapiens [6] = species on record: Homo sapiens; assay: Selectivity index, ratio of Ki for PKCalpha (unknown origin) to Ki for PKCepsilon (unknown origin)

SMILES | Ki [1] [nM] | Ki [2] [nM] | Ki [3] [nM] | Ratio Ki (Homo sapiens [4]) | Ratio Ki (Homo sapiens [5]) | Ratio Ki (Homo sapiens [6])
Cc1ccc(C#Cc2ccc(C=C3CC(CO)(COC(=O)c4cn(C)c5ccccc45)OC3=O)cc2)cc1 (stereo not drawn) | 116 | 131 | 22.6 | 5.1 | 5.8 | 0.89
CCCC(/C=C1\CC(CO)(COC(=O)c2cn(C)c3ccccc23)OC1=O)CCC (stereo not drawn) | 504 | 295 | 133 | 3.8 | 2.2 | 1.7
CC(C)CC(C/C=C1\CC(CO)(COC(=O)c2cn(C)c3ccccc23)OC1=O)CC(C)C (stereo not drawn) | 73 | 27.3 | 31.3 | 2.3 | 0.87 | 2.7
CC(C)=C1CC(CO)(COC(=O)c2cn(C)c3ccccc23)OC1=O (stereo not drawn) | 698 | 301 | 666 | 1.08 | 0.45 | 2.3
CCCCCCCCC/C=C1\CC(CO)(COC(=O)c2cn(C)c3ccccc23)OC1=O (stereo not drawn) | 106 | 59.6 | 63.3 | 1.7 | 0.94 | 1.8
CCCC(CCC)C(=O)OCC1(CO)C/C(=C\c2cn(C)c3ccccc23)C(=O)O1 (stereo not drawn) | 12.9 | 31 | 0.58 | 22 | 53 | 0.42
Cc1ccc(C#Cc2ccc(/C=C3\CC(CO)(COC(=O)c4cn(C)c5ccccc45)OC3=O)cc2)cc1 (stereo not drawn) | 257 | 119 | 40 | 6.5 | 3 | 2.2
CC(C)CC(C/C=C1/CC(CO)(COC(=O)c2cn(C)c3ccccc23)OC1=O)CC(C)C (stereo not drawn) | 83.1 | 55 | 22.6 | 3.7 | 2.4 | 1.5
